# ChEMBL document CHEMBL4364327, “Discovery of benzimidazole analogs as a novel interleukin-5 inhibitors” (Eur J Med Chem, 2019)
# Biological target: T1, Interleukin-5 receptor subunit alpha (Mus musculus) (UniProt P21183)
# T1 sequence (whole entry): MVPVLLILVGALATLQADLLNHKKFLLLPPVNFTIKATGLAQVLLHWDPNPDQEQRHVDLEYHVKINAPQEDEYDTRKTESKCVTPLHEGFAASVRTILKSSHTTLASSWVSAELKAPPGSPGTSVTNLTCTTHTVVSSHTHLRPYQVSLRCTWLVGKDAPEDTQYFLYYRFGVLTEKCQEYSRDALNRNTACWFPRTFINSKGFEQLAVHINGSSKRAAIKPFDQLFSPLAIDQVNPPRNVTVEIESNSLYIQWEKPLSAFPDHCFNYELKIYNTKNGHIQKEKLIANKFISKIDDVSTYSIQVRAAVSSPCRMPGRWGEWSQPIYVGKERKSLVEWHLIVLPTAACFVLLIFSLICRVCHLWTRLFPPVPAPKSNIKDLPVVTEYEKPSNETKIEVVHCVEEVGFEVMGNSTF
# Test: Inhibition of IL-5 receptor in mouse pro-B Y16 cells assessed as decrease in mIL-5 dependent cell proliferation at 30 uM after 48 hrs in presence of 3 units/ml mIL-5 by WST-1 assay relative to control
# Assay type: cell-based
# Settings: not given
# Procedure, shortened: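 Y16 murine early B-cell line was maintained in RPMI-1640 with 8% FBS and 3 units/mL mIL-5. Cells were washed twice in Hanks', resuspended without IL-5 (viability >95%), and plated at 1 × 10⁴ cells per well. A 3 units/mL mIL-5 solution and sample were added. Control wells received medium in place of sample; blank wells received medium in place of mIL-5. After 48 h at 37 °C, WST-1 was added for 2–4 h and A450 was read.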
row,Structure (SMILES),inhibition [%]
1,OCC(CC1CCCCC1)NCc1nc2c(OCC3CCCCC3)cccc2[nH]1 (stereo unspecified),94.7
2,CN(CCO)Cc1nc2c(OCC3CCCCC3)cccc2[nH]1,42
3,CCN(CCO)Cc1nc2c(OCC3CCCCC3)cccc2[nH]1,34.7
4,CC(C)(CO)NCc1nc2c(OCC3CCCCC3)cccc2[nH]1,54.7
5,OCCN(Cc1ccncc1)Cc1nc2c(OCC3CCCCC3)cccc2[nH]1,43.3
6,CCCC(CO)NCc1nc2c(OCC3CCCCC3)cccc2[nH]1 (stereo unspecified),73.3
7,COc1ccc(CN(CCO)Cc2nc3c(OCC4CCCCC4)cccc3[nH]2)cc1,73.3
8,OCCCCCNCc1nc2c(OCC3CCCCC3)cccc2[nH]1,23.7
9,CCC(CO)NCc1nc2c(OCC3CCCCC3)cccc2[nH]1 (stereo unspecified),94.3
10,CC(C)N(CCO)Cc1nc2c(OCC3CCCCC3)cccc2[nH]1,10
11,OCCN(Cc1ccc(Cl)cc1)Cc1nc2c(OCC3CCCCC3)cccc2[nH]1,96
12,CCCN(CCO)Cc1nc2c(OCC3CCCCC3)cccc2[nH]1,63
13,OCCN(Cc1nc2c(OCC3CCCCC3)cccc2[nH]1)CC1CCCCC1,76.7
14,OCCN(Cc1nc2c(OCC3CCCCC3)cccc2[nH]1)C1CCCCC1,24
15,OCCCCNCc1nc2c(OCC3CCCCC3)cccc2[nH]1,44.3

# Results, then the compound that gave them:
row,inhibition [%],Structure (SMILES)
1,64.7,OCCC(NCc1nc2c(OCC3CCCCC3)cccc2[nH]1)c1ccccc1 (stereo unspecified)
2,77.7,OCC(NCc1nc2c(OCC3CCCCC3)cccc2[nH]1)c1ccccc1 (stereo unspecified)
3,52.7,OCCCNCc1nc2c(OCC3CCCCC3)cccc2[nH]1
4,63.3,OCCNCc1nc2c(OCC3CCCCC3)cccc2[nH]1
5,20.3,COc1ccc(NCc2nc3c(OCC4CCCCC4)cccc3[nH]2)cc1
6,81,OCC(Cc1ccccc1)NCc1nc2c(OCC3CCCCC3)cccc2[nH]1 (stereo unspecified)
7,25,c1ccc(NCc2nc3c(OCC4CCCCC4)cccc3[nH]2)cc1
8,43.3,COc1ccc(CNCc2nc3c(OCC4CCCCC4)cccc3[nH]2)cc1
9,49.3,c1ccc(CNCc2nc3c(OCC4CCCCC4)cccc3[nH]2)cc1
10,62.3,OCCN(Cc1ccccc1)Cc1nc2c(OCC3CCCCC3)cccc2[nH]1

# Biological target: T1, Interleukin-5 receptor subunit alpha (Mus musculus)
# Test: Inhibition of IL-5 receptor in mouse pro-B Y16 cells assessed as decrease in mIL-5 dependent cell proliferation at 50 uM after 48 hrs in presence of 3 units/ml mIL-5 by WST-1 assay relative to control
# Assay type: cell-based
# Settings: not given
row,inhibition [%],Structure (SMILES)
1,79.1,O=c1c(-c2ccc(O[C@@H]3O[C@H](CO)[C@@H](O)[C@H](O)[C@H]3O)cc2)coc2cc(O)cc(O)c12
2,70.2,CCCC1O[C@@H]2C[C@H]3[C@@H]4CCC5=CC(=O)C=C[C@]5(C)[C@H]4[C@@H](O)C[C@]3(C)[C@]2(C(=O)CO)O1 (stereo partly specified)

# Tested on: not listed separately
# Test: Cytotoxicity against human HCC1395BL cells assessed as inhibition of cell viability at 30 uM measured after 48 hrs by MTT assay
# Assay type: cell-based
# Settings: read-out: INH
# Procedure, shortened: (§1)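 HCC1395 BL or NCI-BL1184 normal B lymphoblasts were cultured in RPMI-1640 or IMDM with 10% FBS at 37 °C and 5% CO₂, with serum but no IL-5. Cells were exposed to compound for 48 h, then to 0.5 mg/mL MTT for a further 3 h. Values are the mean ± SD of three independent measurements.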
row,Structure (SMILES),"cytotoxicity at 48 h, 30 µM [%]"
1,OCC(CC1CCCCC1)NCc1nc2c(OCC3CCCCC3)cccc2[nH]1 (stereo unspecified),12.5
2,CCC(CO)NCc1nc2c(OCC3CCCCC3)cccc2[nH]1 (stereo unspecified),7.5

# Tested on: not listed separately
# Test: Cytotoxicity against human NCI-BL1184 cells assessed as inhibition of cell viability at 30 uM measured after 48 hrs by MTT assay
# Assay type: cell-based
# Settings: read-out: INH
# Procedure, shortened: as §1
row,Structure (SMILES),"cytotoxicity at 48 h, 30 µM [%]"
1,OCC(CC1CCCCC1)NCc1nc2c(OCC3CCCCC3)cccc2[nH]1 (stereo unspecified),9.8
2,CCC(CO)NCc1nc2c(OCC3CCCCC3)cccc2[nH]1 (stereo unspecified),10.2
